In ChEMBL document CHEMBL1134930, “Novel nucleotide phosphonate analogues with potent antitumor activity” (Bioorg Med Chem Lett, 2002):

Experiments:
MCF7 = assay: Compound was evaluated for its in vitro activity in human solid tumor cell line MCF-7 measured in a [3H]thymidine incorporation assay; assay type: functional, cell-based; details: MCF7, 72 h
How it was run: (§1)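 Cell lines adapted to RPMI medium, exposed to compound for 72 h at 37 °C under 5% CO2. Methyl-[3H]-thymidine (0.5 μCi) added for the final 16 h, then incorporation measured. Antiproliferative IC50 (μM) reported.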

NCI-H460 = assay: Compound was evaluated for its in vitro activity in human solid tumor cell line H-460 measured in a [3H]thymidine incorporation assay; assay type: functional, cell-based; details: NCI-H460, 72 h; how it was run: as §1
SF-268 = assay: Compound was evaluated for its in vitro activity in human solid tumor cell line SF-268 measured in a [3H]thymidine incorporation assay; assay type: functional, cell-based; details: SF-268, 72 h; how it was run: as §1
MRC5 = assay: Cytotoxicity of compound was evaluated against MRC-5 cell line.; assay type: functional; details: Homo sapiens

IC50 (MCF7) [µM]	IC50 (NCI-H460) [µM]	IC50 (SF-268) [µM]	SMILES	CC50 (MRC5) [µg/mL]
52	57	> 100	Nc1nc(N)c2ncn(C[C@@H]3CC[C@@H](P(=O)(O)O)O3)c2n1	
> 100	> 100	> 100	Nc1nc(O)c2ncn(C[C@H]3O[C@@H](P(=O)(O)O)[C@H](O)[C@@H]3O)c2n1	
67	40	> 100	Nc1nc(O)c2ncn(C[C@@H]3CC[C@H](P(=O)(O)O)O3)c2n1	> 10
> 100	64	> 100	N.Nc1nc(O)c2ncn(C[C@@H]3CC[C@@H](P(=O)(O)O)O3)c2n1	28
48	20	28	Nc1nc(NC2CC2)c2ncn(C[C@H]3O[C@@H](P(=O)(O)O)C[C@@H]3O)c2n1	
> 100	> 100	> 100	Nc1nc(NC2CC2)c2ncn(C[C@@H]3CC[C@@H](P(=O)(O)O)O3)c2n1	

The remaining lines, values behind:

SMILES	IC50 (MCF7) [µM]	IC50 (NCI-H460) [µM]	IC50 (SF-268) [µM]	CC50 (MRC5) [µg/mL]
Nc1nc(O)c2ncn(C[C@H]3O[C@H](P(=O)(O)O)C[C@@H]3O)c2n1	53	30	13	
CO[C@H]1C[C@H](P(=O)(O)O)O[C@@H]1Cn1cnc2c(O)nc(N)nc21	5.6	7.6	2.4	
Nc1nc(O)c2ncn(C[C@H]3O[C@@H](P(=O)(O)O)C[C@@H]3F)c2n1	> 100	44	> 100	
Nc1nc(O)c2ncn(C[C@H]3O[C@@H](P(=O)(O)O)C[C@@H]3O)c2n1	0.67	0.53	0.14	
Nc1nc(N)c2ncn(C[C@H]3O[C@@H](P(=O)(O)O)C[C@@H]3O)c2n1	1.4	0.71	1.2	
Nc1nc(O)c2ncn(C[C@H]3O[C@@H](P(=O)(O)O)C[C@H]3F)c2n1	> 12	7.1	44	
